# GC-B act = GC-B (human) receptor activation. AID 1920062. hit rate 0.11% among 370,000. HEK293-GC-B cells, CNP EC30, cGMP TR-FRET; 0% at EC30 CNP, 100% saturating CNP. activation, % at 10 µM. P20594;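 active = activation at 10 µM reaching about 35% in either raw or pattern-adjusted values, limit read from the data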
# GalR3 antag = blocks the human galanin receptor 3; O60755; HEK293 GalR3-CNG cAMP membrane potential fluorescence; galR3 body fused to GalR1 C-terminus; inhibition, % at 3 µM; hit rate 0.44% among 360,000;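 active = inhibition above the screen-wide average plus 3 SD, cut at about 13% in these data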;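 note: forskolin and galanin both at EC90 stimulate the cells; cAMP rise reported by CNG channel membrane potential dye signal; 0% = forskolin plus galanin with DMSO and 100% = forskolin alone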
# NPR1 activator = GC-A (human) enzyme activation. P16066. HEK293 GC-A cells, cGMP TR-FRET, EC30 ANP; 0% at EC30 ANP, 100% saturating ANP. activation, % at 10 µM. hit rate 0.14% among 370,000. AID 1671463; in the data active = activation above about 40%
# Arr AP2 block = blocks beta-arrestin peptide binding to AP2 adaptin. hit rate 0.31% among 340,000. inhibition, % at 10 µM. AID 504490. FITC-arrestin peptide / GST-AP2 beads, flow cytometry; AP2 beta2 appendage carries R879A mutation;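 active = inhibition above a set limit, near 3 SD of compounds lacking own fluorescence, cut at about 54% in these data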;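 note: plate controls were DMSO wells for no effect and 5 µM unlabelled arrestin peptide for full effect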
#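 Measured by: flow cytometry, FL1 (488/535 nm); Material: AP2 appendage R879A on GSH beads; Evaluation: percent response; Timing: pre-incubation 12 min, peptide binding 1 h, room temperature; Also added: 50 nM FITC-arrestin peptide; Medium: PBS with 0.05% Tween 20 and 0.1% BSA.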
# Arr AP2 CP1 = blocks beta-arrestin peptide binding to human AP2. AID 504908. inhibition, % at 10 µM. hit rate 2% among 1,300. GST-AP2 beads, FITC arrestin peptide binding, flow cytometry; GST-fused beta2-adaptin appendage, R879A mutant. shares compounds with Arr AP2 block;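 active = inhibition above a set limit, roughly 3 SD of non-fluorescent compound noise, cut at about 38% in these data; inactive = inhibition at or below that limit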;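 note: loss of bead fluorescence from 50 nM FITC arrestin peptide bound to appendage; 0% = negative control wells and 100% = excess unlabelled arrestin peptide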
# GST GSH counter = GST-GSH bead binding interference, counter-screen | inhibition, % at 10 µM | hit rate 2% among 1,300 | AID 588338 | GST-fluorescein binding to GSH beads, fluorescence | shares compounds with Arr AP2 block;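 active = inhibition above 50%, about 3 SD of the inhibition seen with non-fluorescent compounds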;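 note: fluorescein maleimide labelled GST captured on 4 micron glutathione beads; higher means more loss of bead fluorescence from quenching or blocked binding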
# Active calls of the source: *; nt = no result given. Rows were chosen to be rich in hits. Some 0.94% of all compounds tested hit in one or more screens of this group.
SMILES,GC-B act,GalR3 antag,NPR1 activator,Arr AP2 block,Arr AP2 CP1,GST GSH counter
CCOC(=O)c1c(C(=O)OCC)c(C)n(N2C(=O)CSC2=S)c1C,-2,-1,4,60*,-12,-1
CCCCCOc1ccc(NC(=O)CSc2cccc3cccnc23)cc1,1,-4,5,107*,4,-4
COC(=O)[C@@]12CCCCC=C1N(CCc1ccc(Cl)cc1)C(=O)[C@H]2CC(=O)NCC1CCCCC1,7,nt,-3,nt,nt,nt
O=C1C(Cl)=C(NC(=O)c2ccccc2)C(=O)C(Cl)=C1NC(=O)c1ccccc1,11,-10,31,58*,75*,9
COCCN1Cc2cc(C(=O)OC)c3c(c2C1=O)c1cc(F)ccc1n3S(=O)(=O)c1cccc(C)c1,-2,-4,-6,nt,nt,nt
CN(C)NC1=CC(=[N+]2CCCC2)CC(C)(C)C1,6,-4,5,-6,nt,nt
CCCCCc1nc2sc3c(c2c(=O)n1N)CCC3,-5,1,6,97*,-6,-3
O=S1(=O)N[C@@H](Cc2ccccc2)COc2cccc(NCCO)c21,3,-1,-3,nt,nt,nt
CCn1ncc(Cl)c1C(=O)Nc1cc([N+](=O)[O-])ccc1OC,3,-3,1,106*,-2,14
O=C(O)c1cc2nc(-c3ccccc3)cc(-c3ccccc3)n2n1,-11,2,-1,68*,-10,1
O=C(Nc1cc(Cl)ccc1-n1cncn1)c1ccccc1OC(F)F,-6,-5,-1,68*,6,-6
COC(=O)c1cc2c(c3c4cc(F)ccc4n(S(=O)(=O)c4ccc(C)cc4)c13)C(=O)N(Cc1ccccc1OC)C2,-3,4,1,nt,nt,nt
Cc1cc(OCC(O)CN2C(C)CCCC2C)ccc1C(C)C (centres undefined),2,-4,1,54*,1,-3
CCC(=O)Nc1c(C#N)c2nc3ccccc3nc2n1C1CCCCC1,1,-6,4,75*,-3,-7
CCOc1ccc(-n2cc(C(=O)N3CCC(C)CC3)c3cc(OC)c(OC)cc3c2=O)cc1,15,1,15,56*,-15,-14
COC(=O)C1=C(C)N(Cc2ccc(Br)cc2)C(=S)NC1c1ccc(OC)cc1 (centres undefined),-18,-9,-7,nt,nt,nt
CN(NC(=O)COc1ccccc1)C1=NS(=O)(=O)c2ccccc21,-1,5,-2,62*,0,-7
NC(=O)[C@@H]1CCCN1Cc1c(C(=O)N2CCN(C3CCCCC3)CC2)nc2ccccn12,2,2,-1,54*,2,1
COc1ccc(/C=N\NC(=O)CNC(=O)C(c2ccccc2)c2ccccc2)cc1[N+](=O)[O-],-1,-2,-3,-3,nt,nt
CCOC(=O)CSc1nc2sc(C)c(C)c2c(=O)[nH]1,4,-4,3,-4,nt,nt
Cc1noc(C)c1CSc1ncnc2sc3c(c12)CCCCC3,4,-1,-4,6,nt,nt
Nc1[nH]c(C(=O)c2ccc(Br)cc2)c(-c2ccccn2)c1C(=O)NCCc1c[nH]c2ccccc12,-8,1,-10,nt,nt,nt
O=C(NCCCN1CCCC1=O)c1cc(=O)c2ccccc2o1,-2,7,-2,74*,4,1
Cc1cccc2sc(NC(=O)C3CC3)nc12,3,-8,28,-20,nt,nt
COc1ccc(NC(=O)c2ccc(S(=O)(=O)C(F)F)cc2)c(OC)c1,-2,-7,3,60*,0,-7
SMILES,GC-B act,GalR3 antag,NPR1 activator,Arr AP2 block,Arr AP2 CP1,GST GSH counter
CC(C)OC(=O)CSc1nc(Cc2ccccc2)nc2ccccc12,-5,-5,-10,71*,-11,0
COC(=O)c1cc2c(c3c4ccccc4n(S(=O)(=O)c4ccc(OC)cc4)c13)C(=O)N(C)C2,-6,-7,-4,nt,nt,nt
Cc1ccc(S(=O)(=O)N2OC(c3ccccc3)C[C@H]2CC=C(c2ccccc2)c2ccccc2)cc1 (some centres undefined),-3,nt,-1,nt,nt,nt
CN(Cc1ccccc1)C(=O)OCc1cn(Cc2cccc(C(F)(F)F)c2)nn1,4,nt,-5,nt,nt,nt
Cc1cc(C)cc(NC(=S)N(Cc2ccc(Cl)cc2)Cc2ccc(C(=O)O)cc2)c1,0,-4,-1,-6,nt,nt
N=c1c2cn[nH]c2nc(SCC(=O)c2ccc(Br)cc2)n1-c1ccc(Br)cc1,9,5,-2,74*,-3,0
CCCNC(=O)Nc1ccc2c(c1)C(=O)N(C)[C@H]1CC[C@@H](CC(=O)OC)O[C@H]1CO2,2,nt,0,nt,nt,nt
Cc1ccc(C(=O)N2CCN(c3ccc(NC(=S)NC(=O)c4cccs4)cc3)CC2)cc1,1,0,0,-4,nt,nt
CCCCNc1cccc2c1S(=O)(=O)N[C@H](Cc1ccccc1)CO2,2,-6,-3,nt,nt,nt
O=C(CSc1nc2ccccc2c(=O)n1Cc1ccc(F)cc1)NCc1cccs1,4,-3,-2,87*,24,181*
C/C(CCC1CC(C)OC1=O)=N\NC(N)=S (centres undefined),5,-8,5,36,nt,nt
O=C(c1cnn2c(C(F)F)cc(-c3ccccc3)nc12)N1CCCc2ccccc21,-9,nt,-17,-8,5,3
CN(c1ccc(F)cc1)S(=O)(=O)c1ccc(Cl)c(C(=O)NCC2CCCO2)c1 (centres undefined),-2,-5,2,8,nt,nt
CCOC(=O)[C@]12CCCC=C1N(CCCOC)C(=O)[C@@H]2CC(=O)NCCc1ccccc1OC,4,nt,0,nt,nt,nt
Cc1ccc(Cn2cc(COC(=O)NCCc3c[nH]c4ccccc34)nn2)cc1,-4,nt,-4,nt,nt,nt
Cc1cccc(NC(=O)NN(C(=O)c2ccccc2Cl)C(C)(C)C)c1,-3,nt,-1,nt,nt,nt
O=C(Nc1ccc(OC(F)(F)F)cc1)Nc1nc2ncccn2c1-c1ccc(C(F)(F)F)cc1,-1,nt,4,nt,nt,nt
Cc1ccc(-c2nc(NC(=O)c3ccc(S(=O)(=O)N(CCC#N)CCC#N)cc3)sc2-c2ccccc2)cc1,6,-1,-4,63*,0,-3
O=C(O)c1ccccc1C(=O)Nc1cccc([N+](=O)[O-])c1,0,-7,6,16,nt,nt
COC(=O)C1=C(C)N(C)C(=NCc2cccc(C(F)(F)F)c2)NC1c1cccc(F)c1 (centres undefined),-5,-7,-5,nt,nt,nt

# Source: PubChem (several laboratories)
